According to PMC7655718 (The Journal of antibiotics, 2020):
Values after ≈ are worked out from the molar mass of the structure shown. Like-named read-outs stand apart in the source and are kept apart here.

Experiments:
[1] = test system: A. baumannii ATCC 747 (Ab47); test: MIC, microdilution with resazurin; assay type: cell-based, Acinetobacter baumannii; settings: Acinetobacter baumannii, ATCC747, read-out: MIC Ab47
How it was run: (§1)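 Compounds dissolved in DMSO at 2 mg/mL. Overnight blood-agar colonies were suspended in PBS to 0.5 McFarland, then diluted in Mueller Hinton broth to about 1x10^6 cfu/mL with resazurin (1:1000 of 0.1% w/v stock). Twofold DMSO dilutions were added 1:40, giving 50 to 0.4 μg/mL at 2.5% DMSO. Incubation was 35 °C for 16-20 h. Blue/non-turbid wells counted as inhibited, pink/turbid as grown.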

[2] = test system: S. aureus ATCC 25923 (Sa23); test: MIC, microdilution with resazurin; assay type: cell-based; settings: Staphylococcus aureus, ATCC25923, read-out: MIC Sa23
How it was run: as §1

[3] = test system: S. aureus ATCC 33592 (Sa92); test: MIC, microdilution with resazurin; assay type: cell-based; settings: Staphylococcus aureus, ATCC33592, read-out: MIC Sa92
How it was run: as §1

[4] = test system: B. subtilis ATCC 6623 (Bs); test: MIC, microdilution with resazurin; assay type: cell-based, Bacillus subtilis; settings: Bacillus subtilis, ATCC6623, read-out: MIC Bs
[5] = test system: S. aureus ATCC 33591 (Sa91); test: MIC, microdilution with resazurin; assay type: cell-based; settings: Staphylococcus aureus, ATCC33591, read-out: MIC Sa91
How it was run: as §1

[6] = test system: S. epidermidis 700296 (Se); test: MIC, microdilution with resazurin; assay type: cell-based; settings: Staphylococcus epidermidis, read-out: MIC Se
How it was run: as §1

[7] = test system: A. baumannii ATCC 19606 (type strain, Ab06); test: MIC and MBC; assay type: cell-based, Acinetobacter baumannii; settings: Acinetobacter baumannii
How it was run: as §1

[8] = test system: S. aureus BAA-2312 (Sa12); test: MIC, microdilution with resazurin; assay type: cell-based; settings: Staphylococcus aureus, BAA2312, read-out: MIC Sa12
How it was run: as §1

[9] = test system: tested Gram-positive bacterial strains; test: MIC, text summary over tested Gram-positive strains; assay type: cell-based
[10] = test system: S. aureus ATCC 700699 (Sa99); test: MIC, microdilution with resazurin; assay type: cell-based; settings: Staphylococcus aureus, ATCC700699, read-out: MIC Sa99
How it was run: as §1

[11] = test system: S. aureus ATCC 25923 biofilm formation; test: Biofilm inhibition assay; assay type: cell-based, Staphylococcus aureus; settings: 2xMIC, MIC and 0.5xMIC concentrations, 24 hours
How it was run: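 Blood-agar culture was suspended in PBS (0.5 McFarland), then diluted 1:100 in yeast extract casamino acid broth (about 1x10^6 cfu/mL). Compound at 2xMIC, MIC and 0.5xMIC was added before biofilm formation, in triplicate, with broth-only and bacteria+DMSO controls. Incubation was 35 °C for 24 h. Wells were PBS-washed, dried, stained with 0.1% crystal violet, solubilised in 33% acetic acid and read at 620 nm. % inhibition = [1−(ODcompound−ODbroth)/(ODdmso−ODbroth)]×100, from mean and SD.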

[12] = test system: A. baumannii ATCC 19606; test: Time kill assay; assay type: cell-based, Acinetobacter baumannii; settings: 4xMIC
How it was run: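 Growth curves by optical density set the log phase. Log-phase bacteria (about 2 h shaking in Mueller Hinton broth II) were diluted in warm broth to about 3x10^6 cfu/mL. They were exposed to compound at 4xMIC (other multiples where indicated), in triplicate, at 35 °C. Colistin (A. baumannii) or vancomycin (S. aureus) and DMSO were included. Samples at 0, 2, 4, 6, 8, 10, 12 and 24 h were counted by drop plate on blood agar (18-24 h, 35 °C). Log cfu/mL was plotted against time.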

[13] = test system: human embryonic kidney cell line (HEK293); test: Toxicity against HEK293 cell line; assay type: cell-based

Row | Structure (SMILES) | MIC [1] | MIC [2] | MIC [3] | MIC [4] | MIC [5] | MIC [6] | MIC ([7]; ATCC19606, read-out: MIC Ab06) | MIC [8] | MIC ([9]; Staphylococcus aureus, read-out: MIC value against S. aureus strains) | MIC [10] | MIC ([9]; read-out: MIC value as low as) | inhibition of biofilm formation [11] | antimicrobial activity against the tested strains [9] | time kill effect ([12]; 24 hours at 35 °C) | increase in log10 cfu/mL of the bacterial population ([12]; through 24 hours) | MBC ([7]; ATCC19606) | MIC ([7]; ATCC19606) | toxicity for HEK293 [13]
1 | O=C(O)c1ccc(-n2cc(/C=N/Nc3ccccc3)c(-c3ccc4ccccc4c3)n2)cc1 [Compound 6] | > 50 µg/mL | 25 µg/mL (≈ 57.8 µM) | 12.5 µg/mL (≈ 28.9 µM) | 25 µg/mL (≈ 57.8 µM) | > 25 µg/mL | 25 µg/mL (≈ 57.8 µM) | > 50 µg/mL | 25 µg/mL (≈ 57.8 µM) | 25 µg/mL (≈ 57.8 µM) | 12.5 µg/mL (≈ 28.9 µM) | – | – | – | – | – | – | – | –
2 | CN(/N=C/c1cn(-c2ccc(C(=O)O)cc2)nc1-c1ccc2ccccc2c1)c1ccccc1 [Compound 7] | > 50 µg/mL | > 50 µg/mL | 1.56 µg/mL (≈ 3.49 µM) | > 50 µg/mL | > 50 µg/mL | > 50 µg/mL | > 50 µg/mL | > 50 µg/mL | – | 1.56 µg/mL (≈ 3.49 µM) | – | – | – | – | – | – | – | –
3 | O=C(O)c1ccc(-n2cc(/C=N/N(c3ccccc3)c3ccccc3)c(-c3ccc4ccccc4c3)n2)cc1 [Compound 8] | > 50 µg/mL | 1.56 µg/mL (≈ 3.07 µM) | 1.56 µg/mL (≈ 3.07 µM) | 12.5 µg/mL (≈ 24.6 µM) | 3.12 µg/mL (≈ 6.14 µM) | 1.56 µg/mL (≈ 3.07 µM) | > 50 µg/mL | 3.12 µg/mL (≈ 6.14 µM) | – | 1.56 µg/mL (≈ 3.07 µM) | ≥ 1.56 µg/mL | very effective | – | – | – | – | – | –
4 | O=C(O)c1ccc(-n2cc(/C=N/N(Cc3ccccc3)c3ccccc3)c(-c3ccc4ccccc4c3)n2)cc1 [Compound 9] | > 50 µg/mL | 3.12 µg/mL (≈ 5.98 µM) | 1.56 µg/mL (≈ 2.99 µM) | 25 µg/mL (≈ 47.8 µM) | 1.56 µg/mL (≈ 2.99 µM) | 3.12 µg/mL (≈ 5.98 µM) | > 50 µg/mL | 3.12 µg/mL (≈ 5.98 µM) | – | 1.56 µg/mL (≈ 2.99 µM) | ≥ 1.56 µg/mL | – | – | – | – | – | – | –
5 | Cc1ccc(N/N=C/c2cn(-c3ccc(C(=O)O)cc3)nc2-c2ccc3ccccc3c2)cc1 [Compound 11] | > 50 µg/mL | 25 µg/mL (≈ 56 µM) | 12.5 µg/mL (≈ 28 µM) | 25 µg/mL (≈ 56 µM) | 25 µg/mL (≈ 56 µM) | 25 µg/mL (≈ 56 µM) | > 50 µg/mL | 25 µg/mL (≈ 56 µM) | – | 6.25 µg/mL (≈ 14 µM) | – | – | reduced the potency drastically | – | – | – | – | –
6 | CCc1ccccc1N/N=C/c1cn(-c2ccc(C(=O)O)cc2)nc1-c1ccc2ccccc2c1 [Compound 12] | > 50 µg/mL | 25 µg/mL (≈ 54.3 µM) | 12.5 µg/mL (≈ 27.1 µM) | 25 µg/mL (≈ 54.3 µM) | 25 µg/mL (≈ 54.3 µM) | > 25 µg/mL | > 50 µg/mL | 25 µg/mL (≈ 54.3 µM) | – | 12.5 µg/mL (≈ 27.1 µM) | – | – | reduced the potency drastically | – | – | – | – | –
7 | COc1ccc(N/N=C/c2cn(-c3ccc(C(=O)O)cc3)nc2-c2ccc3ccccc3c2)cc1 [Compound 13] | > 50 µg/mL | > 25 µg/mL | 25 µg/mL (≈ 54.1 µM) | > 25 µg/mL | 25 µg/mL (≈ 54.1 µM) | > 25 µg/mL | > 50 µg/mL | > 25 µg/mL | – | 12.5 µg/mL (≈ 27 µM) | – | – | reduced the potency drastically | – | – | – | – | –
8 | O=C(O)c1ccc(-n2cc(/C=N/Nc3ccc(Cl)cc3)c(-c3ccc4ccccc4c3)n2)cc1 [Compound 16] | 6.25 µg/mL (≈ 13.4 µM) | 6.25 µg/mL (≈ 13.4 µM) | 3.12 µg/mL (≈ 6.69 µM) | 12.5 µg/mL (≈ 26.8 µM) | 12.5 µg/mL (≈ 26.8 µM) | 6.25 µg/mL (≈ 13.4 µM) | 3.12 µg/mL (≈ 6.69 µM) | 6.25 µg/mL (≈ 13.4 µM) | – | 1.56 µg/mL (≈ 3.34 µM) | – | – | – | bacteriostatic effect | ≤ 2 fold | 50 µg/mL (≈ 107 µM) | 3.12 µg/mL (≈ 6.69 µM) | –
9 | O=C(O)c1ccc(-n2cc(/C=N/Nc3c(F)c(F)c(F)c(F)c3F)c(-c3ccc4ccccc4c3)n2)cc1 [Compound 24] | > 50 µg/mL | 3.12 µg/mL (≈ 5.98 µM) | 0.78 µg/mL (≈ 1.49 µM) | 1.56 µg/mL (≈ 2.99 µM) | > 50 µg/mL | > 50 µg/mL | > 50 µg/mL | > 50 µg/mL | – | 0.78 µg/mL (≈ 1.49 µM) | ≥ 0.78 µg/mL | – | – | – | – | – | – | selective toxicity for bacterial cells
10 | N#Cc1ccc(N/N=C/c2cn(-c3ccc(C(=O)O)cc3)nc2-c2ccc3ccccc3c2)cc1 [Compound 26] | > 50 µg/mL | > 50 µg/mL | > 50 µg/mL | > 50 µg/mL | > 50 µg/mL | > 50 µg/mL | > 50 µg/mL | > 50 µg/mL | – | > 50 µg/mL | – | – | eliminated the activity | – | – | – | – | –
11 | O=C(O)c1ccc(-n2cc(/C=N/Nc3ccc([N+](=O)[O-])cc3)c(-c3ccc4ccccc4c3)n2)cc1 [Compound 27] | > 50 µg/mL | > 50 µg/mL | > 50 µg/mL | > 50 µg/mL | > 50 µg/mL | > 50 µg/mL | > 50 µg/mL | > 50 µg/mL | – | > 50 µg/mL | – | – | eliminated the activity | – | – | – | – | –
12 | O=C(O)c1ccc(N/N=C/c2cn(-c3ccc(C(=O)O)cc3)nc2-c2ccc3ccccc3c2)cc1 [Compound 28] | > 50 µg/mL | > 50 µg/mL | > 50 µg/mL | > 50 µg/mL | > 50 µg/mL | > 50 µg/mL | > 50 µg/mL | > 50 µg/mL | – | > 50 µg/mL | – | – | eliminated the activity | – | – | – | – | –
13 | CN(C)/N=C/c1cn(-c2ccc(C(=O)O)cc2)nc1-c1ccc2ccccc2c1 [Compound 29] | > 50 µg/mL | > 25 µg/mL | > 25 µg/mL | > 25 µg/mL | > 50 µg/mL | > 25 µg/mL | > 50 µg/mL | > 50 µg/mL | – | 25 µg/mL (≈ 65 µM) | – | – | did not show any activity | – | – | – | – | –
14 | O=C(O)c1ccc(-n2cc(/C=N/N3CCCCC3)c(-c3ccc4ccccc4c3)n2)cc1 [Compound 30] | > 50 µg/mL | > 25 µg/mL | 25 µg/mL (≈ 58.9 µM) | 25 µg/mL (≈ 58.9 µM) | > 25 µg/mL | > 25 µg/mL | > 50 µg/mL | > 50 µg/mL | – | 25 µg/mL (≈ 58.9 µM) | – | – | failed to show any remarkable antimicrobial activity | – | – | – | – | –
15 | CN1CCN(/N=C/c2cn(-c3ccc(C(=O)O)cc3)nc2-c2ccc3ccccc3c2)CC1 [Compound 31] | > 50 µg/mL | > 50 µg/mL | > 50 µg/mL | > 50 µg/mL | > 50 µg/mL | > 50 µg/mL | > 50 µg/mL | > 50 µg/mL | – | > 50 µg/mL | – | – | failed to show any remarkable antimicrobial activity | – | – | – | – | –
16 | O=C(O)c1ccc(-n2cc(/C=N/n3cnnc3)c(-c3ccc4ccccc4c3)n2)cc1 [Compound 32] | > 50 µg/mL | > 50 µg/mL | > 50 µg/mL | > 50 µg/mL | > 50 µg/mL | > 50 µg/mL | > 50 µg/mL | > 50 µg/mL | – | > 50 µg/mL | – | – | failed to show any remarkable antimicrobial activity | – | – | – | – | –
17 | O=C(O)c1ccc(-n2cc(/C=N/NC3=NCCN3)c(-c3ccc4ccccc4c3)n2)cc1 [Compound 33] | > 50 µg/mL | > 50 µg/mL | > 50 µg/mL | > 50 µg/mL | > 50 µg/mL | > 50 µg/mL | > 50 µg/mL | > 50 µg/mL | – | > 50 µg/mL | – | – | failed to show any remarkable antimicrobial activity | – | – | – | – | –
18 | COC(=O)N/N=C/c1cn(-c2ccc(C(=O)O)cc2)nc1-c1ccc2ccccc2c1 [Compound 34] | > 50 µg/mL | > 50 µg/mL | > 50 µg/mL | > 50 µg/mL | > 50 µg/mL | > 50 µg/mL | > 50 µg/mL | > 50 µg/mL | – | > 50 µg/mL | – | – | failed to show any remarkable antimicrobial activity | – | – | – | – | –
